The text below walks through data of publication PMC3230563 (International Journal of Nanomedicine, 2011).

The subject of data set [1] is rat. The following applies: oral, no reference given; cited from earlier work.
Data set [2] in a line: In vivo pharmacokinetics in rats. Set-up: species or system Male Wistar rats. To be noted: for half-life: T1/2, rat; for Tmax: Tmax average. In short, it runs like this:
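Fasted (12 h) male Wistar rats under 0.5% isoflurane received 200 μg/kg in isotonic solution by tail-vein bolus (n = 4). Serial intracardiac blood went into 0.109 M citrate from 2 min to 24 h, and plasma was stored at −20°C. Concentration came from an anti-Xa chromogenic calibration curve, with over-range samples diluted in human normal plasma. Noncompartmental PK used trapezoidal AUC; bioavailability was the dose-corrected oral/IV AUC ratio.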

Setting [3] is: male, Wistar, rat, plasma, iv, 200 ug/kg.
Where [4] appears, read: male, Wistar, rat, plasma, iv, 200 ug/kg, IV bolus.
Setting [5] is: male, Wistar, rat, plasma, po, 5 mg/kg.
Where [6] appears, read: male, Wistar, rat, plasma, po, 5 mg/kg, 5 mg/kg Fp.
The mark [7] stands for this setting: male, Wistar, rat, plasma, sc, 200 ug/kg.
[8] abbreviates: rat, IV bolus, 200 μg/kg, listed as IV Fp solution.

Turning to `CCCCCCCCCCCCCCCC[N+](C)(C)C` [CTAB, hexadecyltrimethyl ammonium bromide], the LD50 in data set [1] was 410 mg/kg.
For `CO[C@H]1O[C@H](COS(=O)(=O)O)[C@@H](O[C@@H]2O[C@@H](C(=O)O)[C@@H](O[C@H]3O[C@H](COS(=O)(=O)O)[C@@H](O[C@@H]4O[C@H](C(=O)O)[C@@H](O[C@H]5O[C@H](COS(=O)(=O)O)[C@@H](O)[C@H](O)[C@H]5NS(=O)(=O)O)[C@H](O)[C@H]4O)[C@H](OS(=O)(=O)O)[C@H]3NS(=O)(=O)O)[C@H](O)[C@H]2OS(=O)(=O)O)[C@H](O)[C@H]1NS(=O)(=O)O` [Fp, fondaparinux], the area under the curve AUC(0-inf) in data set [2] (setting [3]) was 2300 ng·h/mL; in data set [2] (setting [5]), 812 ng·h/mL; in data set [2] (setting [7]), 2570 ng·h/mL. The results for the peak concentration (Cmax) in data set [2] (setting [3]), in data set [2] (setting [5]) and in data set [2] (setting [7]) were 1420 ± 120 ng/mL, 60 ± 20 ng/mL and 836 ± 190 ng/mL, respectively. In data set [2] (male, Wistar, rat, plasma, iv, 200 ug/kg, Absolute bioavailability, IV bolus, 200 μg/kg (reference)), this molecule registered a bioavailability of 100%. Also, the MRT in data set [2] (male, Wistar, rat, plasma, iv, 200 ug/kg, MRT, IV bolus) was 1.17 h; in data set [2] (male, Wistar, rat, plasma, po, 5 mg/kg, MRT, 5 mg/kg Fp) it was 1.36 h; in data set [2] (male, Wistar, rat, plasma, sc, 200 ug/kg, MRT), 3.87 h; in data set [2] (setting [8]), 1.8028 ± 0.4345 h. Further, the half-life in data set [2] (setting [4]) turned out to be 1.8 h; in data set [2] (setting [6]), 0.862 ± 0.607 h; in data set [2] (setting [7]) it was 1.47 ± 1.4 h. The Tmax was 0.0333 h in data set [2] (setting [4]), 2 h in data set [2] (setting [6]) and at most 1 h in data set [2] (setting [7]). For the same molecule, the “anti-Xa level in rat plasma” value in data set [2] (oral Fp solution alone, 0.5, 2 mg/kg, limit of quantification 0.01 μg/mL) was “below the limit of quantification”. Also, the Clearance in data set [2] (rat, IV bolus, 200 μg/kg) was found to be 490.52 ± 14.74 µL/min; in data set [2] (rat, SC, 200 μg/kg) it was 493.89 ± 5.478 µL/min; in data set [2] (rat, oral, 5 mg/kg Fp) it was 455.43 ± 14.51 µL/min. In data set [2] (setting [8]), this molecule had a T1/2 of 1.175 ± 0.2938 h. For the same molecule, the Absolute bioavailability in data set [2] (rat, SC, 200 μg/kg, dose corrected AUC versus IV, listed as SC Fp solution) is recorded as 115.84 ± 17.92 (4) %. Besides, the Tmax average in data set [2] (rat, SC, 200 μg/kg, listed as SC Fp solution) was 1 h.
For `CCCCCCCCCCCCCCCCCCN` [SA, stearylamine], in data set [1], the LD50 is given as 1395 mg/kg.
